Converted amounts (≈) assume the structure as drawn. The source made the active and inactive calls. The rule behind the calls is not given here.
What was measured:
[1] = tested on: Mycobacterium tuberculosis; experiment: Antimycobacterial activity against Mycobacterium tuberculosis H37Rv after 5 days by standard microdilution method; assay type: functional; settings: 120 h
Cytochrome P450 3A4 = Cytochrome P450 3A4 (Homo sapiens, UniProt P08684); experiment: Inhibition of CYP3A4 (unknown origin); assay type: ADME
Sequence of Cytochrome P450 3A4 (P08684 whole entry, canonical isoform): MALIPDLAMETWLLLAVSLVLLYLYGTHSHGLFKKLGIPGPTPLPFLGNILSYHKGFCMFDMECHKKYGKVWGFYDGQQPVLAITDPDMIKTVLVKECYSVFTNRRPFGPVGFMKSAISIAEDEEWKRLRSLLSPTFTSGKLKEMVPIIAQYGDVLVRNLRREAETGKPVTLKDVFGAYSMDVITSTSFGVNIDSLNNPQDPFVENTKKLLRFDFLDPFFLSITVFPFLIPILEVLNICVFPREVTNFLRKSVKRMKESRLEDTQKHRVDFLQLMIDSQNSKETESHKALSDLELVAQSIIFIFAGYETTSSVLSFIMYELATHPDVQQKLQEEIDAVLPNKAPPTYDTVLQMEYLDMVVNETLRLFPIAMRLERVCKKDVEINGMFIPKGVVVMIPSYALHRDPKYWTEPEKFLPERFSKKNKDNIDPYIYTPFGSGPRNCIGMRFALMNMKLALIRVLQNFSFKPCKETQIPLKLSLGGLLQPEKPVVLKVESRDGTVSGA
Summary of the method: (§1)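 CYP inhibition IC50 measured on isoforms CYP3A4, CYP2D6, CYP2C9, CYP2C19 and CYP1A2.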

Cytochrome P450 1A2 = target: T1, Cytochrome P450 1A2 (Homo sapiens, UniProt P05177); experiment: Inhibition of CYP1A2 (unknown origin); assay type: ADME; summary of the method: as §1
T1 sequence (P05177 whole entry): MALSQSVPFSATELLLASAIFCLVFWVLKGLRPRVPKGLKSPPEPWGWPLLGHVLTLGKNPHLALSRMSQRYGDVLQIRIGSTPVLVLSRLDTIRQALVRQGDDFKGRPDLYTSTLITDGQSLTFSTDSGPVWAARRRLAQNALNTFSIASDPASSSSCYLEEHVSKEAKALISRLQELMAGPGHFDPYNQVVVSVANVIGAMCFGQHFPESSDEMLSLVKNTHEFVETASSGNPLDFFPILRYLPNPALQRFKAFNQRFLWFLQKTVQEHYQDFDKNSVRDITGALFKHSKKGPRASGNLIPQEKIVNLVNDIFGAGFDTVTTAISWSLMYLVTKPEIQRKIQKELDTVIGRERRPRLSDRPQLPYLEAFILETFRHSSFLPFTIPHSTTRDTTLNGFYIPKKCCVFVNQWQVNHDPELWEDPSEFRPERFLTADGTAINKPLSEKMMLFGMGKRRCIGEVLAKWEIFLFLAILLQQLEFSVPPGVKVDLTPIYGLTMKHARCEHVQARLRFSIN

Cytochrome P450 2D6 = Cytochrome P450 2D6 (Homo sapiens, UniProt P10635); experiment: Inhibition of CYP2D6 (unknown origin); assay type: ADME; summary of the method: as §1
Sequence of Cytochrome P450 2D6 (P10635 whole entry): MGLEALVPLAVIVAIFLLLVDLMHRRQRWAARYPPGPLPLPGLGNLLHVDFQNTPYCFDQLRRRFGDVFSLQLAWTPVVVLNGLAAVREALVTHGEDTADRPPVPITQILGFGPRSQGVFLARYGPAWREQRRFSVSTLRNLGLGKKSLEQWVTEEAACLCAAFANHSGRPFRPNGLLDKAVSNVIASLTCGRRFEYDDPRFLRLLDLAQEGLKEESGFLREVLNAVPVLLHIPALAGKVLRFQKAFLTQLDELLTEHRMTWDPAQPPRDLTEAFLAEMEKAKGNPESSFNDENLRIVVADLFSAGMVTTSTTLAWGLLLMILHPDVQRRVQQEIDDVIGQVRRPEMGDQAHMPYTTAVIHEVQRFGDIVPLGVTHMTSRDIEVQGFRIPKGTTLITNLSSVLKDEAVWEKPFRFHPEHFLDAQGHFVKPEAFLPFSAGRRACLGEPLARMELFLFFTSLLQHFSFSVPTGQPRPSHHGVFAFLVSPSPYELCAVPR

[2] = Inhibition of Mycobacterium smegmatis recombinant DprE1 using farnesylphosphoryl-beta-D-ribofuranose as substrate assessed as conversion of amplex red to resorufin after 30 mins; parameters: species or system Mycolicibacterium smegmatis
Summary of the method: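 Msm DprE1 (thioredoxin-6His fusion of Msm Rv3790) at 75 nM, preincubated 30 min with 10 μM FAD. Buffer: 50 mM glycylglycine pH 8.5, 200 mM potassium glutamate, 0.002% Brij-35, 2% DMSO, 25 °C. Started with 300 μM farnesylphosphoryl-β-D-ribofuranose, 0.01 mg/mL HRP and 50 μM Amplex Red.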

[3] = Intrinsic clearance in rat cryopreserved hepatocytes assessed per 10^6 cells at 1 uM up to 120 mins by LC-MS/MS analysis; assay type: ADME, cell-based, Hepatocyte; settings: read-out: CLH
[4] = Fraction unbound in human plasma at 20 uM after 18 hrs by equilibrium dialysis method; assay type: ADME, cell-free
[5] = Solubility of the compound in 0.1 M phosphate buffer at pH 7.4 after 24 hrs by UV and MS analysis; assay type: physicochemical
[6] = Cytotoxicity against human A549 cells after 72 hrs by resazurin based fluorescence assay; assay type: cell-based; settings: read-out: MIC
Summary of the method: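 Cytotoxicity read as MMIC, the MIC on the A549 cell line.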

Cytochrome P450 2C19 = Cytochrome P450 2C19 (Homo sapiens, UniProt P33261); experiment: Inhibition of CYP2C19 (unknown origin); assay type: ADME; summary of the method: as §1
Sequence of Cytochrome P450 2C19 (P33261 whole entry): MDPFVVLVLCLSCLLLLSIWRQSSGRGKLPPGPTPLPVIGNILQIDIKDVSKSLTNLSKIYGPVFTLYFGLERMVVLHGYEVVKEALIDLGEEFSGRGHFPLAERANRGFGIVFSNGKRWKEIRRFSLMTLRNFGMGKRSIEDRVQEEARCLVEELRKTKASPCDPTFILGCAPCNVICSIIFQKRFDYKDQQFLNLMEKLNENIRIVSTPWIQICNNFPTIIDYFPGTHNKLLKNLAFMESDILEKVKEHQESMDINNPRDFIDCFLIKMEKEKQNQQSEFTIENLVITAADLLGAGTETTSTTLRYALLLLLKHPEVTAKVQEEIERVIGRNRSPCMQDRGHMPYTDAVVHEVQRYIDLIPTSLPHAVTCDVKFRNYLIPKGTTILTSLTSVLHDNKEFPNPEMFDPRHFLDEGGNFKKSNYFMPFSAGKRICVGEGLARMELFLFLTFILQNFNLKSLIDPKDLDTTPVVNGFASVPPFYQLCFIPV

[7] = Intrinsic clearance in human liver microsomes at 1 uM up to 30 mins by LC-MS/MS analysis; assay type: ADME; settings: read-out: CLH
[8] = Permeability of the compound from basolateral to apical side in human Caco2 cells; assay type: ADME, cell-based; settings: Caco-2, read-out: permeability
[9] = Solubility of the compound in fed-state simulated intestinal fluid at pH 6.5; assay type: ADME
[10] = target: Voltage-gated inwardly rectifying potassium channel KCNH2 (Homo sapiens, UniProt Q12809); experiment: Inhibition of human ERG by medium-throughput electrophysiology
Sequence of Voltage-gated inwardly rectifying potassium channel KCNH2 (Q12809 whole entry): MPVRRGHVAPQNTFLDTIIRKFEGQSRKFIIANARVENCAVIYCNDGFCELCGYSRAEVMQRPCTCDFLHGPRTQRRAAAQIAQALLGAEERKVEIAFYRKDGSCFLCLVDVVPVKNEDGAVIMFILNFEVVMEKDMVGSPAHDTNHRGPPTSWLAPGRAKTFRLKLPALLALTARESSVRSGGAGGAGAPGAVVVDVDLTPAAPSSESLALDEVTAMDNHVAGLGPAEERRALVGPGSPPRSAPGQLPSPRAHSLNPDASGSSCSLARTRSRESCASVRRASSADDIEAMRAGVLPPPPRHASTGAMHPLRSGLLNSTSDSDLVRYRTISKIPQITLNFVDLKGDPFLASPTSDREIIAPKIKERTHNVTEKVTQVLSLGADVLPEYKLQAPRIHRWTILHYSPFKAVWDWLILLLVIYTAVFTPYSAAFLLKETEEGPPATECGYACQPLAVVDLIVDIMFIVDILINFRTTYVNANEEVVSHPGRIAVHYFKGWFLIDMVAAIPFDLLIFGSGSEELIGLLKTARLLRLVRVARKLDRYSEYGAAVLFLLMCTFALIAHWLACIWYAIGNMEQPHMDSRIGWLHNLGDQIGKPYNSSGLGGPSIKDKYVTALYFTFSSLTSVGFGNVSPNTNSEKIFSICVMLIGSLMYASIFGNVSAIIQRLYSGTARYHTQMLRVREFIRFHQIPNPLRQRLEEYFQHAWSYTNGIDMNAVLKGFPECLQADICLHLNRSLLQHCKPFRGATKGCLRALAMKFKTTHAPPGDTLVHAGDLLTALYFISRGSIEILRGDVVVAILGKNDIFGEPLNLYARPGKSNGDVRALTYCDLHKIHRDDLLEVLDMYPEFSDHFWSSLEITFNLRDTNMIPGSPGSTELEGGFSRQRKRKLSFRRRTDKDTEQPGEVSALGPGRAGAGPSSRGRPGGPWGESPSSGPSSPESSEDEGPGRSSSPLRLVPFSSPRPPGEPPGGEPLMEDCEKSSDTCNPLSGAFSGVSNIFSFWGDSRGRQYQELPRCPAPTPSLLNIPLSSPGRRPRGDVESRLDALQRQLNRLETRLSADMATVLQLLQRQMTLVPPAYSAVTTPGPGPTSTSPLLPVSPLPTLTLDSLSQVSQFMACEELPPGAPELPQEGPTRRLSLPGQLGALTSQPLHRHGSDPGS

[11] = Permeability of the compound from apical to basolateral side in human Caco2 cells; assay type: ADME, cell-based; settings: Caco-2, read-out: permeability
Cytochrome P450 2C9 = Cytochrome P450 2C9 (Homo sapiens, UniProt P11712); experiment: Inhibition of CYP2C9 (unknown origin); assay type: ADME; summary of the method: as §1
Sequence of Cytochrome P450 2C9 (P11712 whole entry): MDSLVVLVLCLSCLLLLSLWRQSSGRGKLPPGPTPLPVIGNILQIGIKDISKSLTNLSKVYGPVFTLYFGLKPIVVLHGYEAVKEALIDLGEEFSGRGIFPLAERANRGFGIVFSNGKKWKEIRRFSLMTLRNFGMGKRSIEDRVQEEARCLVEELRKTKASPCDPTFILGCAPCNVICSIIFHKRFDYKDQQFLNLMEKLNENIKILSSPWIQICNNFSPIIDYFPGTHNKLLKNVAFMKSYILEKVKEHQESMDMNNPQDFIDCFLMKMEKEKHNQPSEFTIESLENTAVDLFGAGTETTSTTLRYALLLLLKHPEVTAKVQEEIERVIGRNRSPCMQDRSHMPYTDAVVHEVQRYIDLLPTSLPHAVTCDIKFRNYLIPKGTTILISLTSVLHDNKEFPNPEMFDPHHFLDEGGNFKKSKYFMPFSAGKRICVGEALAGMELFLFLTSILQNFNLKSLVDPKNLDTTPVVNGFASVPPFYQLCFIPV

[12] = Octanol-water partition coefficient, log D of the compound by shake-flask method; assay type: physicochemical
[13] = Clearance in Wistar rat at 2 mg/kg, iv; assay type: ADME, organism-based; parameters: dose 2 mg/kg, route intravenous; settings: in vivo
Summary of the method: (§2)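 Male Wistar rats given a single dose, 2 mg/kg intravenously or 10 mg/kg orally. Plasma concentration followed over time, n = 2 per compound. Parameters taken from the plasma curves: C0 (iv), Cmax (oral), AUC0−∞, elimination half-life, plasma clearance, Vss and oral bioavailability.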

[14] = tested on: Mycobacterium tuberculosis; experiment: Antimycobacterial activity against Mycobacterium tuberculosis H37Rv under hypoxic condition after 6 days by resazurin assay; assay type: functional
Staphylococcus aureus = experiment: Antimicrobial activity against Staphylococcus aureus ARC517 at 100 uM; assay type: functional, organism-based
Summary of the method: (§3)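 Nonmycobacterial panel of Candida albicans, Gram-negative and Gram-positive pathogens.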

[15] = Elimination half life in Wistar rat at 10 mg/kg, po; assay type: ADME, organism-based; parameters: dose 10 mg/kg, route oral; settings: in vivo, read-out: beta t1/2 (converted); summary of the method: as §2
Klebsiella pneumoniae = experiment: Antimicrobial activity against Klebsiella pneumoniae ARC1865 at 100 uM; assay type: functional, organism-based; summary of the method: as §3
[16] = Volume of distribution at steady state in Wistar rat at 2 mg/kg, iv; assay type: ADME, organism-based; parameters: dose 2 mg/kg, route intravenous; settings: in vivo, read-out: Vdss; summary of the method: as §2
Escherichia coli [17] = experiment: Antimicrobial activity against Escherichia coli ARC523 at 100 uM; assay type: functional, organism-based; summary of the method: as §3
Pseudomonas aeruginosa [18] = experiment: Antimicrobial activity against Pseudomonas aeruginosa ARC545 at 100 uM; assay type: functional, organism-based; summary of the method: as §3
[19] = tested on: Mycolicibacterium smegmatis; experiment: Antimicrobial activity against Mycobacterium smegmatis ATCC 607 at 100 uM; assay type: functional, organism-based
Escherichia coli [20] = experiment: Antimicrobial activity against Escherichia coli ARC524 at 100 uM; assay type: functional, organism-based; summary of the method: as §3
Haemophilus influenzae [21] = experiment: Antimicrobial activity against Haemophilus influenzae ARC446 at 100 uM; assay type: functional, organism-based; summary of the method: as §3
Streptococcus pneumoniae = experiment: Antimicrobial activity against Streptococcus pneumoniae ARC548 at 100 uM; assay type: functional, organism-based; summary of the method: as §3
Adenosine receptor A1 = target: T2, Adenosine receptor A1 (Homo sapiens, UniProt P30542); experiment: Inhibition of adenosine A1 receptor (unknown origin)
T2 sequence (P30542 whole entry): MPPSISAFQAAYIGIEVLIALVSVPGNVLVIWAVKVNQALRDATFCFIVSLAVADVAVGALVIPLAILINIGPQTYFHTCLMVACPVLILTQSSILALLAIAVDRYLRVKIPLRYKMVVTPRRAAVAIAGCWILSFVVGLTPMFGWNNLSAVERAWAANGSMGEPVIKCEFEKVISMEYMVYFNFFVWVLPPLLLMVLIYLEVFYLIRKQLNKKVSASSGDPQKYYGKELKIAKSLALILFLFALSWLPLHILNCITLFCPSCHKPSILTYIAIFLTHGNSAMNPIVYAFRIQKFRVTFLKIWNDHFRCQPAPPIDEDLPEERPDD
Summary of the method: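 Secondary pharmacology panel of binding, enzyme and functional assays covering 24 molecular targets. Activity recorded as a defined Ki/IC50/EC50.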

[22] = AUC (0 to infinity) in Wistar rat at 10 mg/kg, po; assay type: ADME, organism-based; parameters: time infinity, dose 10 mg/kg, route oral; settings: plasma; summary of the method: as §2
[23] = Oral bioavailability in Wistar rat at 10 mg/kg; assay type: ADME, organism-based; settings: in vivo; summary of the method: as §2
[24] = tested on: Mycolicibacterium smegmatis; experiment: Antimicrobial activity against Mycobacterium smegmatis mc2155 at 100 uM; assay type: functional, organism-based; settings: str. MC2 155
[25] = Initial plasma concentration in Wistar rat at 2 mg/kg, iv; assay type: ADME, organism-based; parameters: dose 2 mg/kg, route intravenous; summary of the method: as §2
[26] = Elimination half life in Wistar rat at 2 mg/kg, iv; assay type: ADME, organism-based; parameters: dose 2 mg/kg, route intravenous; settings: in vivo, read-out: beta t1/2 (converted); summary of the method: as §2
Haemophilus influenzae [27] = experiment: Antimicrobial activity against Haemophilus influenzae ARC158 at 100 uM; assay type: functional, organism-based; summary of the method: as §3
Pseudomonas aeruginosa [28] = experiment: Antimicrobial activity against Pseudomonas aeruginosa ARC546 at 100 uM; assay type: functional, organism-based; summary of the method: as §3
[29] = Cmax in Wistar rat at 10 mg/kg, po; assay type: ADME, organism-based; parameters: dose 10 mg/kg, route oral; settings: in vivo; summary of the method: as §2
[30] = AUC (0 to infinity) in Wistar rat at 2 mg/kg, iv; assay type: ADME, organism-based; parameters: dose 2 mg/kg, route intravenous, time infinity; settings: plasma; summary of the method: as §2
Candida albicans = experiment: Antimicrobial activity against Candida albicans ARC527 at 100 uM; assay type: functional, organism-based; summary of the method: as §3

In the case of `Cn1ncc(C(=O)N2[C@@H]3CC[C@H]2C[C@@H](Nc2cc(=O)n(C)c4ncccc24)C3)c1Cl`, the MIC [1] is reported as 0.25 µM (≈ 0.107 µg/mL), the INH (Cytochrome P450 3A4) is reported as over 30 µM and the INH (Cytochrome P450 1A2) is reported as over 30 µM. It also gave an INH (Cytochrome P450 2D6) of over 30 µM, an IC50 [2] of 0.026 µM and a hepatocyte CLint at 1 µM [3] of 3 µL/min/1e6 cells. The fraction unbound at 18 h, 20 µM [4] was 0.01, the solubility at 24 h [5] was 20 µM (≈ 8.54 µg/mL) and the MCC at 72 h [6] was over 50 µM. The INH (Cytochrome P450 2C19) was over 30 µM, the microsomal CLint at 1 µM [7] was 37 µL/min/mg and the Papp B→A [8] was 36 ×10⁻⁶ cm/s. It also gave a solubility [9] of 100 µM (≈ 42.7 µg/mL), an IC50 [10] of over 33 µM and a Papp A→B [11] of 1 ×10⁻⁶ cm/s. For the same compound, the INH (Cytochrome P450 2C9) was over 30 µM and the logD [12] was 1.8.
For `Cn1ncc(C(=O)N2CCC(Nc3cc(=O)n(C)c4ccccc34)CC2)c1Cl`, the clearance [13] was 24.8 mL/min/kg, the MIC [1] was 25 µM (≈ 10 µg/mL) and the INH (Cytochrome P450 3A4) was over 30 µM. The INH (Cytochrome P450 1A2) was over 30 µM, the Activity [14] was “inactive” and the INH (Cytochrome P450 2D6) was over 30 µM. The Activity (Staphylococcus aureus) was “inactive”, the IC50 [2] was 0.14 µM and the hepatocyte CLint at 1 µM [3] was 8 µL/min/1e6 cells. The fraction unbound at 18 h, 20 µM [4] was 0.03, the half-life [15] was 1.3 h and the Activity (Klebsiella pneumoniae) was “inactive”. For the same compound, the Vd [16] was 1.2 L/kg, the Activity (Escherichia coli [17]) was “inactive” and the Activity (Pseudomonas aeruginosa [18]) was “inactive”. For the same compound, the solubility at 24 h [5] was 78 µM (≈ 31.2 µg/mL), the MCC at 72 h [6] was over 100 µM and the Activity [19] was “inactive”. For the same compound, the INH (Cytochrome P450 2C19) was over 30 µM, the microsomal CLint at 1 µM [7] was 14 µL/min/mg and the Activity (Escherichia coli [20]) was “inactive”. For the same compound, the Activity (Haemophilus influenzae [21]) was “inactive”, the Activity (Streptococcus pneumoniae) was “inactive” and the Papp B→A [8] was 23 ×10⁻⁶ cm/s. The IC50 (Adenosine receptor A1) was 8 µM, the AUC(0-inf) [22] was 19 µM·h and the IC50 [10] was over 33 µM. For the same compound, the bioavailability [23] was 100%, the Activity [24] was “inactive” and the C0 [25] was 5.4 µM. The half-life [26] was 1.1 h, the Activity (Haemophilus influenzae [27]) was “inactive” and the Papp A→B [11] was 4 ×10⁻⁶ cm/s. The Activity (Pseudomonas aeruginosa [28]) was “inactive”, the INH (Cytochrome P450 2C9) was over 30 µM and the logD [12] was 2. The Cmax [29] was 7 µM, the AUC(0-inf) [30] was 3.4 µM·h and the Activity (Candida albicans) was “inactive”.

— ChEMBL document CHEMBL3286182, “4-aminoquinolone piperidine amides: noncovalent inhibitors of DprE1 with long residence time and potent antimycobacterial activity” (J Med Chem, 2014)
